# Reference: publication PMC7981784 (Journal of medicinal chemistry, 2020)
# Tests used:
# HL60 (No MLL fusion) = assay: Cell growth inhibition assay; type: cell-based, human; conditions: ratio of cell growth IC50 values
# SCID mice = assay: Tolerability studies in mice; type: in vivo
# Procedure, shortened: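 Female SCID mice, three per group, were dosed with test compound on days 1, 3 and 5 for one week. Mice were weighed and checked for clinical signs of toxicity. Weight loss greater than 10% was counted as toxic.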
# HOXA9 gene expression [1] = assay: Pharmacodynamics in MV4; type: in vivo, mice; conditions: for effect in suppressing expression of HOXA9 gene: single intravenous dose 10 mg/kg, 24 hr, MV4;11 tumors in mice
# Procedure, shortened: (§1)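 Mice bearing subcutaneous MV4;11 xenografts received a single IV dose of vehicle or test compound: 10 mg/kg with tumors taken at 24 h, or 25 mg/kg with tumors taken at 6, 24 and 48 h; 3 mice per time point. Tumors were snap-frozen in liquid N2 and powdered. Total RNA was reverse-transcribed and HOXA9 and MEIS1 quantified by TaqMan real-time PCR. Comparative Ct method, normalized to GAPDH, expressed relative to vehicle.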
# MEIS1 gene expression [2] = conditions: single dose 50 mg/kg intravenous; previous study; cited from earlier work
# HOXA9 gene expression [3] = conditions: single dose 50 mg/kg intravenous; previous study; cited from earlier work
# MV4;11 xenograft tumor = assay: In vivo antitumor efficacy in the MV4
# Procedure, shortened: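 Female C.B-17 SCID mice received 5 × 10^6 MV4;11 cells subcutaneously in the flank, in 1:1 PBS/Matrigel (final Matrigel 5 mg/mL). At tumor volumes of 60–140 mm3, mice were randomized into groups of 7. Test compound was given IV in 10% PEG 400:3% Cremophor EL:87% PBS at 10 or 25 mg/kg, every other day, 3 times per week, for 11 doses; controls got vehicle. Caliper volume = (A×B2)/2. Tumor volume and body weight were measured 2–3 times weekly during treatment and at least weekly afterwards.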
# MEIS1 gene expression [4] = assay: Pharmacodynamics in MV4; type: in vivo, mice; conditions: single intravenous dose 25 mg/kg; 6, 24 and 48 h
# Procedure, shortened: as §1
# [5] = 25 mg/kg every other day (three times a week) for one week
# [6] = intravenous 10 mg/kg every other day (three times a week) for one week
Compound,cellular selectivity for MLL leukemia cells over HL-60 (non-MLL leukemia cells) (HL60 (No MLL fusion)),cellular selectivity for MV4;11 and MOLM-13 cell lines over HL-60 cell line (HL60 (No MLL fusion)),animal weight loss (SCID mice; [5]),tolerability (SCID mice; [6]),effect in suppressing expression of HOXA9 gene (HOXA9 gene expression [1]),further results
"COC(=O)N[C@H]1CCC[C@@H]1[C@](CN1CCC1)(c1cccc(F)c1)C1CCN(CC2CN(c3ccc(S(=O)(=O)C4CN(C(=O)/C=C/CN5CCC5)C4)cc3)C2)CC1 [Compound 14, Methyl ((1S,2R)-2-((S)-2-(azetidin-1-yl)-1-(1-((1-(4-((1-((E)-4-(azetidin-1-yl)but-2-enoyl)azetidin-3-yl)sulfonyl)phenyl)azetidin-3-yl)methyl)piperidin-4-yl)-1-(3-fluorophenyl)ethyl)cyclopentyl)carbamate]",> 700 fold,–,–,–,–,–
"COC(=O)N[C@H]1CCC[C@@H]1[C@](CN(C)C)(c1cccc(F)c1)C1CCN(CC2CN(c3ccc(S(=O)(=O)C4CN(C(=O)/C=C/CN(C)C)C4)cc3)C2)CC1 [Compound 9, Methyl ((1S,2R)-2-((S)-2-(dimethylamino)-1-(1-((1-(4-((1-((E)-4-(dimethylamino)but-2-enoyl)azetidin-3-yl)sulfonyl)phenyl)azetidin-3-yl)methyl)piperidin-4-yl)-1-(3-fluorophenyl)ethyl)cyclopentyl)carbamate]",–,> 300 times,–,–,–,–
"COC(=O)N[C@H]1CCC[C@@H]1[C@](CN1CCC1)(c1cccc(F)c1)C1CCN(CC2CN(c3ccc(S(=O)(=O)C4CN(C(=O)/C=C/CN5CCCC5)C4)cc3)C2)CC1 [Compound 15, Methyl ((1S,2R)-2-((S)-2-(azetidin-1-yl)-1-(3-fluorophenyl)-1-(1-((1-(4-((1-((E)-4-(pyrrolidin-1-yl)but-2-enoyl)azetidin-3-yl)sulfonyl)phenyl)azetidin-3-yl)methyl)piperidin-4-yl)ethyl)cyclopentyl)carbamate]",> 200 fold,–,> 10%,well tolerated,significant but modest effect,–
COC(=O)N[C@H]1CCC[C@@H]1[C@](C#N)(c1cccc(F)c1)C1CCN(CC2CN(c3ccc(S(=O)(=O)C4CN(C(=O)/C=C/CN(C)C)C4)cc3)C2)CC1 [Compound M-525],–,–,–,–,–,suppression of MEIS1 gene expression in MV4;11 xenograft tumor tissue (MEIS1 gene expression [2]): strong suppression; suppression of HOXA9 gene expression in MV4;11 xenograft tumor tissue (HOXA9 gene expression [3]): strong suppression
"COC(=O)N[C@H]1CCC[C@@H]1[C@](CN1CCC1)(c1cccc(F)c1)C1CCN(CC2CN(c3ccc(S(=O)(=O)C4CN(C(=O)/C=C/CN5CCCCC5)C4)cc3)C2)CC1 [Compound 16, Methyl ((1S,2R)-2-((S)-2-(azetidin-1-yl)-1-(3-fluorophenyl)-1-(1-((1-(4-((1-((E)-4-(piperidin-1-yl)but-2-enoyl)azetidin-3-yl)sulfonyl)phenyl)azetidin-3-yl)methyl)piperidin-4-yl)ethyl)cyclopentyl)carbamate]",–,–,–,well tolerated,significant but modest effect,"tolerability (SCID mice; [5]): well tolerated; suppression of HOXA9 gene expression in tumor tissue (HOXA9 gene expression [1]; single intravenous dose 25 mg/kg, 6, 24 and 48 h): effectively suppresses; effect on tumor growth over vehicle control (MV4;11 xenograft tumor; 10 mg/kg IV every other day, 3 times per week, 11 doses): no effect on tumor growth; body weight change and drug-related toxicity (MV4;11 xenograft tumor; 10 or 25 mg/kg IV, during and after treatment): no significant weight change; suppression of MEIS1 gene expression in tumor tissue (MEIS1 gene expression [4]): effectively suppresses"
"COC(=O)N[C@H]1CCC[C@@H]1[C@](CN1CCC1)(c1cccc(F)c1)C1CCN(CC2CN(c3ccc(S(=O)(=O)C4CN(C(=O)/C=C/CN(C)C)C4)cc3)C2)CC1 [Compound 10, Methyl ((1S,2R)-2-((S)-2-(azetidin-1-yl)-1-(1-((1-(4-((1-((E)-4-(dimethylamino)but-2-enoyl)azetidin-3-yl)sulfonyl)phenyl)azetidin-3-yl)methyl)piperidin-4-yl)-1-(3-fluorophenyl)ethyl)cyclopentyl)carbamate]",–,> 300 times,> 10%,well tolerated,significant but modest effect,–
